High-throughput results (PubChem)
Tn6 DDE FP: DD(E)-Tn6 binding inhibition, primary FP screen; Fibrin DD(E) TRITC-Tn6 fluorescence polarization displacement; inhibition, % at 8.3 µM; actives 0.21% (n = 370,000);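 active means inhibition above a per-campaign cutoff: mean of compounds within control limits plus 3 SD, cut at about 15% in these data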
Target sequence (P02675 whole entry, looked up): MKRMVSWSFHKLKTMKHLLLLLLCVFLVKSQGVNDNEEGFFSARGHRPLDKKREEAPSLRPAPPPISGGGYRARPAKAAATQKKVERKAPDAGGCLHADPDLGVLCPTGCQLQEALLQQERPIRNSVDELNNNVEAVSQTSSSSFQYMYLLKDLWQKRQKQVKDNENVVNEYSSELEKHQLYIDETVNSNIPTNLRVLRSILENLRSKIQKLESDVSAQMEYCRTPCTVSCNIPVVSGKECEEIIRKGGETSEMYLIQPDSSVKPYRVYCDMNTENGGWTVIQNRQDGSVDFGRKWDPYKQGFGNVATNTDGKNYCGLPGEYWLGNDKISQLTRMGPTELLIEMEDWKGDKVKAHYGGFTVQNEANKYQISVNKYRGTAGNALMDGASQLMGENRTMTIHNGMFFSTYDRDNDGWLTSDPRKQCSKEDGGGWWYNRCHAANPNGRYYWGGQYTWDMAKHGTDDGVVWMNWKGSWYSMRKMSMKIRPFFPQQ
MT1-MMP act inh: inhibitors of human MT1-MMP activation | P50281 | HT1080 RFP-PRO-GFP cells, GFP/RFP ratio fluorescence, overnight; percent of plate control window, DMSO zero | actives 0.061% (n = 360,000) | AID 651647 | GFP/RFP ratio change, % at 20 µM;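 active means GFP/RFP ratio change of at least 30% with cell ATP level not reduced by more than half and red fluorescence within 50% of control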
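Assay system: HT1080 RFP-PRO-GFP cells | Dosing: 20 µM single dose, 1% DMSO | Incubation: Cells overnight before dosing, compound overnight, 37 °C, 5% CO2 | Evaluation: GFP/RFP fluorescence ratio | Control set: DMSO-only wells and HT1080 RFP-L50D-GFP cell wells as references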
PolyA inh: inhibitors of polyadenylation in S. cerevisiae. S. cerevisiae SKY197-pL101 polyadenylation reporter, beta-gal luminescence; efflux-impaired pdr1/pdr3 knockout yeast; score 100 = 6 SD above DMSO. activity score, % at 12 µM. actives 0.02% (n = 300,000);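 active means lowest replicate activity score at least 50, where 100 means six control SD above control mean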;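 further: yeast exposed to compound for 9 h at 30 °C; higher score means more reporter readthrough which indicates perturbed polyadenylation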
Tn7 DDE FP: disrupts Tn7 cyclic peptide binding to fibrin D-Dimer-E complex | P02675 | FP displacement of FITC-Tn7 peptide from fibrin DD(E); 0% = median of compound wells per plate | inhibition, % at 8.3 µM | actives 0.13% (n = 370,000) | AID 720508;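 active means inhibition above the mean of compounds falling within the control limits plus 3 SD of them, cut at about 14% in these data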
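assay system = human clot-derived fibrin DD(E) complex | quantity = Fibrin-DD(E) at 2 µM final | timing = 10 min preincubation, 3 h with tracer, room temperature | signal = fluorescence polarization | measure = percent inhibition | benchmarks = high control wells with 10 µM unlabelled Aha-Tn7 peptide (full inhibition) | replicates = singlicate testing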
SKN-1 block: inhibitors of C. elegans SKN-1; inhibition, % at 21.8 µM; actives 0.49% (n = 360,000); C. elegans VP596 Pgst-4::GFP/RFP ratio, acrylamide-induced, 24 h;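 active means interference check ratio from 0.5 to 1.5 plus GFP to RFP signal ratio inhibition reaching or exceeding a fixed threshold, cut at about 30% in these data, passing the limit was not always enough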
DAGLB inh: blocks human DAGLB lipase activity. Q8NCG7. HEK293T DAGLB membrane lysate, EnzChek fluorogenic substrate. inhibition, % at 5.17 µM. actives 0.059% (n = 340,000); in the data active means inhibition above about 34%
Tn6 DDE ctr: counter-screen hit for Tn6 peptide-fibrin DD(E) binding disruption. shares compounds with Tn6 DDE FP. TRITC-Tn6 fluorescence polarization displacement; 0% = median of compound wells, not DMSO. inhibition, % at 8.3 µM. actives 2% (n = 680);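 active means inhibition above the mean of test compounds lying between the control limits plus 3 SD of those, cut at about 14% in these data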
DDE Tn6 confirm: confirmation of inhibitors of Tn6 binding to human fibrin DD(E) | shares compounds with Tn6 DDE FP | FP displacement of TRITC-Tn6 peptide from DD(E); 0% = per-plate median of test wells | inhibition, % at 8.3 µM | actives 10% (n = 680) | AID 720631;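 active means inhibition above the mean of compounds lying within the control limits plus 3 SD, cut at about 16% in these data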
A number is an active result; – = inactive; · = not tested or not shown. Only some compounds are listed: those with a hit (about 0.9% of all), similar ones and a draw of the others.

SMILES	Tn6 DDE FP	MT1-MMP act inh	PolyA inh	Tn7 DDE FP	SKN-1 block	DAGLB inh	Tn6 DDE ctr	DDE Tn6 confirm
O=C(NCC1COc2ccccc2O1)c1ccc(NC(=O)C(Cl)Cl)cc1 (centres undefined)	–	·	·	–	·	·	·	·
CCCC1CCC2(CCCN2CCOC(=S)Nc2ccccc2Br)CC1 (centres undefined)	–	·	·	–	·	·	·	·
Cc1ccc(Cl)cc1NC(=O)COC(=O)Cn1cnc2c1c(=O)n(C)c(=O)n2C	17.0	–	–	–	–	–	–	–
Cc1ccc(CNc2ccc3c(c2)OCO3)cc1	·	–	–	·	–	–	·	·
S=C(Nc1ccccc1)OCCN1CCCC12CCC(c1ccccc1)CC2 (centres undefined)	–	·	·	–	·	·	·	·
COc1ccc(-c2nc(-c3ccccn3)nc(N3CCN(C)CC3)c2C#N)cc1	16.8	–	–	–	–	–	–	–
CCCC(=O)Nc1cc(OC)c(NC(=S)Nc2ccc(CC)cc2)cc1OC	36.0	–	·	–	–	–	–	–
COC(=O)C1CN(C(=O)OC(C)(C)C)C2=C1C(=O)CC(C)(C(=O)OC(C)(C)C)C2 (centres undefined)	–	·	·	–	·	·	·	·
Cc1cc2nc(-c3ccc(SCC(=O)Nc4ccc(S(=O)(=O)N5CCCC5)cc4)nc3)[nH]c2cc1C	–	–	–	–	–	–	·	·
Nc1cc(=O)[nH]c(SCC(=O)Nc2ccc3c(c2)CCC3)n1	–	–	–	–	–	–	·	·
CCOc1ccc(CCNC(=O)c2cc3sc(Cl)cc3n2C)cc1OCC	34	–	–	–	–	–	–	–
CCn1c(CSc2nnc(-c3ccncc3)n2CCOC)nc2cc(C(=O)O)ccc21	19	–	–	–	38	–	–	47
CCCS(=O)(=O)N1CCN(C(=O)c2ccc(-c3ccccc3)cc2)CC1	15	–	–	–	–	–	–	–
COC(=O)[C@H](C(C)C)N(CCCc1cn(CC2CCCCC2)nn1)S(=O)(=O)c1ccc(F)cc1Br	–	·	·	–	·	·	·	·
O=C1/C(=C\c2cccc([N+](=O)[O-])c2O)SC(=S)N1Cc1ccccc1	–	–	–	–	–	–	·	·
COc1cccc(-c2ccc(CC[C@H]3O[C@H]4CC[C@@H](CO)O[C@H]4C[C@H]3NS(C)(=O)=O)cc2)c1	–	·	·	–	·	·	·	·
COc1ccc2c(c1)CN1C(=O)N(CC(C)C)S(=O)(=O)CC21 (centres undefined)	–	·	·	–	·	·	·	·
O=C(Nc1ccc(Br)c(C(F)(F)F)c1)[C@@H]1CC=C[C@@H]2CCN(CC3CC3)C(=O)[C@@H]21	–	·	·	–	·	·	·	·
CC/C(=C\C(=O)c1ccncc1)Nc1ccc(O)cc1	46	–	–	–	–	–	–	–
O=C(O)c1ccc(NC2=C/C(=N/S(=O)(=O)c3cccs3)c3ccccc3C2=O)cc1	–	–	·	–	–	–	·	·
COc1ccc(NC(=S)NCc2ccc3c(c2)cc(C)n3C)cc1	–	–	–	–	–	–	·	·
Cc1cccnc1C(NC(=O)C1CCN(CCOc2ccc(Cl)cc2Cl)CC1)c1ccc(Cl)cc1 (centres undefined)	16	–	·	–	–	·	–	–
CCn1c(CSc2n[nH]c(N)n2)nc2cc(C(=O)O)ccc21	29	–	–	–	37	–	–	22
COC(=O)[C@]12C[C@H](CC(=O)NCC3CCCCC3)C(=O)N(CCC3=CCCCC3)C1=C[C@H](C1CCCC1)O[C@@H]2C	–	·	·	–	·	·	·	·
CCc1ccc(NC(=S)Nc2cc(OC)c(NC(=O)C(C)C)cc2OC)cc1	25.0	–	–	–	–	–	–	–
SMILES	Tn6 DDE FP	MT1-MMP act inh	PolyA inh	Tn7 DDE FP	SKN-1 block	DAGLB inh	Tn6 DDE ctr	DDE Tn6 confirm
COc1ccc(NC(=O)N(C)C[C@@H]2OCc3ccccc3-c3c(n(C)c4ccccc34)C(=O)N([C@H](C)CO)C[C@H]2C)c(OC)c1	17	–	·	–	–	–	–	–
O=C(CSc1nnc(SCc2cccc3ccccc23)s1)Nc1ccc(S(=O)(=O)Nc2nccs2)cc1	22	·	·	–	·	·	–	17
CSc1cccc(NC(=O)C(=O)NCc2ccccc2)c1	–	–	–	–	–	·	·	·
CN(C(=O)c1ccccc1Cl)c1ccccc1	15	–	–	–	–	–	–	–
COc1ccc(S(=O)(=O)N(C)C[C@H]2Oc3ccc(NC(=O)Nc4ccc(C(F)(F)F)cc4)cc3C(=O)N([C@H](C)CO)C[C@@H]2C)cc1	81.4	–	·	–	–	–	–	34.2
O=C(CSc1ccc(-c2nc3ccccc3[nH]2)cn1)Nc1ccc(S(=O)(=O)N2CCCC2)cc1	58.6	–	–	–	–	–	–	–
CCCCN(C)CCCNC(=O)CCn1nc(-c2ccccc2)ccc1=O	16	–	–	–	–	–	–	–
CCCC(=O)Nc1cc(OC)c(NC(=S)Nc2cccc(C)c2)cc1OC	26.5	–	·	–	–	–	–	–
Nc1c(SCCC(=O)O)ccc2c1C(=O)c1ccccc1C2=O	50	–	–	–	–	–	–	27
COc1nc(-c2ccccc2Cl)ccc1C#N	18	–	–	–	–	–	–	–
CCOC(=O)NC(=O)CSc1nc(C)cc(C(F)(F)F)c1C#N	15	–	–	–	–	–	–	–
CCC(CC)C(=O)NCc1ccc2c(c1)cc(C)n2C	–	–	–	–	–	–	·	·
COc1ccccc1CC(=O)Nc1ccccc1C(=O)O	–	–	–	–	–	–	·	·
CCCC1CCC2(CC1)CCC2OC(=O)Nc1ccccc1OC (centres undefined)	–	·	·	–	·	·	·	·
CCN(CC)S(=O)(=O)c1ccc(C(=O)NCc2ccc3c(c2)cc(C)n3C)cc1	80.2	–	–	–	–	–	–	–
Cc1ccc(NC(=O)/C=C/c2ccc([N+](=O)[O-])s2)cc1	18	–	–	–	–	–	–	–
Cc1ccc2c(C)c(C(=O)Nc3ccc(S(N)(=O)=O)cc3)oc2c1C	26.2	–	–	–	–	–	–	–
